According to ChEMBL document CHEMBL2157912, “Pyrido[1,2-a]pyrimidin-4-ones as antiplasmodial falcipain-2 inhibitors” (Bioorg Med Chem, 2012):

Tests used:
[1] = system: Plasmodium falciparum; assay: Inhibition of recombinant Plasmodium falciparum falcipain 2 at 10 uM preincubated for 10 mins before addition of Z-Phe-Arg-AMC substrate by fluorescence spectrophotometry
Summary of the method: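 Soluble recombinant FP-2 (30 nM) preincubated with compound at 10 µM for 10 min at room temperature in 100 mM sodium acetate pH 5.5 with 10 mM DTT. Compound was diluted from DMSO stock. Z-Phe-Arg-AMC was then added (25 µM final), and fluorescence (ex 355/em 460 nm) was followed for 10 min at room temperature. % inhibition = [1 − Ftest/Fcontrol]×100; mean of three independent determinations.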

[2] = Inhibition of recombinant Plasmodium falciparum falcipain 2 incubated with compound for 10 mins before addition of Z-Phe-Arg-AMC substrate by fluorescence spectrophotometry
Summary of the method: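 FP-2 (30 nM) was preincubated for 10 min at room temperature with a series of fixed compound concentrations (from DMSO stock) in 100 mM sodium acetate pH 5.5, 10 mM DTT. Z-Phe-Arg-AMC was added to 25 µM final and AMC fluorescence (355/460 nm) monitored 10 min. IC50 was determined only for compounds reaching ≥40% inhibition at 10 µM; values are means of three independent determinations.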

[3] = system: Plasmodium falciparum; assay: Inhibition of recombinant Plasmodium falciparum falcipain 2 at 2 uM preincubated for 10 mins before addition of Z-Phe-Arg-AMC substrate by fluorescence spectrophotometry

inhibition [1] | IC50 [2] | inhibition [3] | SMILES
7% | – | – | O=C(NCc1ccc2c(c1)OCO2)c1cnc2ccccn2c1=O
42% | 23 µM | – | O=C(NCCc1cccs1)Nc1cnc2ccc(Cl)cn2c1=O
44% | 14 µM | – | O=C(NCCc1cccs1)Nc1cnc2ccccn2c1=O
46% | 16 µM | – | CC(=O)NCCNC(=O)Nc1cnc2ccccn2c1=O
39% | – | – | O=C(NCc1ccc(Cl)cc1)Nc1cnc2ccccn2c1=O
31% | – | – | COCCNC(=O)Nc1cnc2ccccn2c1=O
18% | – | – | O=C(Nc1cnc2ccccn2c1=O)OCc1ccccn1
18% | – | – | COc1ccc(CNC(=O)Nc2cnc3ccccn3c2=O)cc1
12% | – | – | O=C(Nc1cnc2ccccn2c1=O)OCc1ccccc1

Continued, molecule first:

SMILES | inhibition [1] | IC50 [2] | inhibition [3]
Cc1ccn2c(=O)c(NC(=O)N3CCN(C(c4ccccc4)c4ccccc4)CC3)cnc2c1 | 23% | – | –
Cc1ccn2c(=O)c(NC(=O)OCc3ccccn3)cnc2c1 | 42% | 18 µM | –
COc1ccc(N2CCN(C(=O)Nc3cnc4ccccn4c3=O)CC2)cc1 | 43% | – | –
CC(C)C[C@H](NC(=O)[C@H]1O[C@@H]1C(=O)O)C(=O)NCCCCN=C(N)N [E-64] | – | 0.02 µM | 92%
O=C(NCCCN1CCOCC1)Nc1cnc2ccccn2c1=O | 25% | – | –
O=C(NCCN1CCOCC1)Nc1cnc2ccc(Cl)cn2c1=O | 68% | 7 µM | –
COc1ccc(N2CCN(C(=O)Nc3cnc4ccc(Cl)cn4c3=O)CC2)cc1 | 36% | – | –
CC(=O)NCCNC(=O)Nc1cnc2cc(C)ccn2c1=O | 15% | – | –
COCCNC(=O)Nc1cnc2cc(C)ccn2c1=O | 63% | 6 µM | –
O=C(Nc1cnc2ccc(Cl)cn2c1=O)N1CCN(c2ccccn2)CC1 | 41% | 12 µM | –
Cc1ccn2c(=O)c(C(=O)NCc3ccc(F)cc3)cnc2c1 | 6% | – | –
COc1ccc(N2CCN(C(=O)Nc3cnc4cc(C)ccn4c3=O)CC2)cc1 | 46% | 19 µM | –
Cc1ccn2c(=O)c(NC(=O)NCCN3CCOCC3)cnc2c1 | 27% | – | –
Cc1ccn2c(=O)c(NC(=O)NCCc3cccs3)cnc2c1 | 45% | 21 µM | –
Cc1ccn2c(=O)c(NC(=O)N3CCN(c4ccccn4)CC3)cnc2c1 | 37% | – | –
O=C(Nc1cnc2ccccn2c1=O)N1CCN(c2ccccn2)CC1 | 46% | 15 µM | –
Cc1ccn2c(=O)c(NC(=O)OCc3ccccc3)cnc2c1 | 31% | – | –
O=C(NCc1ccc2c(c1)OCO2)c1cnc2ccc(Cl)cn2c1=O | 24% | – | –
